Test system: U2OS
Test: Multiplex assay against U2OS
Format: toxicity, cell-based
Settings: human
Outline: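 At seeding, live cells were stained with Hoechst33342, BioTracker Green Microtubule Cytoskeleton Dye, MitoTracker Red and Annexin V Alexa Fluor 680. After compound addition they were imaged on a CQ1 microscope at 37°C and 5% CO2, and CellPathfinder machine-learning gating sorted them into Hoechst high-intensity objects or normal cells, with normal cells further split into healthy, pyknosed or fragmented nuclei and pyknosed cells into mitotic or apoptotic. Tubulin, mitochondrial-mass and membrane-permeability phenotypes are given as per cents of cells with healthy nuclei.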

[1] = 12 h, 1 µM, compound concentration 1 uM, replicate 1
[2] = 12 h, 1 µM, compound concentration 1 uM, replicate 2
[3] = 12 h, 10 µM, compound concentration 10 uM, replicate 1
[4] = 12 h, 10 µM, compound concentration 10 uM, replicate 2
[5] = 24 h, 1 µM, compound concentration 1 uM, replicate 1
[6] = 24 h, 1 µM, compound concentration 1 uM, replicate 2
[7] = 24 h, 10 µM, compound concentration 10 uM, replicate 1
[8] = 24 h, 10 µM, compound concentration 10 uM, replicate 2
[9] = 48 h, 1 µM, compound concentration 1 uM, replicate 1
[10] = 48 h, 1 µM, compound concentration 1 uM, replicate 2
[11] = 48 h, 10 µM, compound concentration 10 uM, replicate 1
[12] = 48 h, 10 µM, compound concentration 10 uM, replicate 2

CC(=O)Nc1cccc2c1c(Sc1ccc(Cl)cc1)c(C)n2CC(=O)O [AZD1981]
Population Apoptotic (%) [1]: 68%
Population Fragmented Nuclei (%) [1]: 24%
Population Healthy Nuclei (%) [1]: 68%
Population Hoechst High Intensity Objects (%) [1]: 3%
Population Membrane Permeable-Phenotype (%) [1]: 3%
Population Mitochondria Different-Phenotype (%) [1]: 0%
Population Mitotic Cells (%) [1]: 31%
Population Normal (%) [1]: 96%
Population Pyknosed Nuclei (%) [1]: 6%
Population Tubulin-Different-Phenotype (%) [1]: 2%
Total Cell Count [1]: 253
Population Apoptotic (%) [2]: 83%
Population Fragmented Nuclei (%) [2]: 16%
Population Healthy Nuclei (%) [2]: 76%
Population Hoechst High Intensity Objects (%) [2]: 1%
Population Membrane Permeable-Phenotype (%) [2]: 6%
Population Mitochondria Different-Phenotype (%) [2]: 1%
Population Mitotic Cells (%) [2]: 16%
Population Normal (%) [2]: 98%
Population Pyknosed Nuclei (%) [2]: 7%
Population Tubulin-Different-Phenotype (%) [2]: 3%
Total Cell Count [2]: 82
Population Apoptotic (%) [3]: 83%
Population Fragmented Nuclei (%) [3]: 25%
Population Healthy Nuclei (%) [3]: 66%
Population Hoechst High Intensity Objects (%) [3]: 2%
Population Membrane Permeable-Phenotype (%) [3]: 8%
Population Mitochondria Different-Phenotype (%) [3]: 0%
Population Mitotic Cells (%) [3]: 16%
Population Normal (%) [3]: 97%
Population Pyknosed Nuclei (%) [3]: 7%
Population Tubulin-Different-Phenotype (%) [3]: 1%
Total Cell Count [3]: 231
Population Apoptotic (%) [4]: 80%
Population Fragmented Nuclei (%) [4]: 19%
Population Healthy Nuclei (%) [4]: 76%
Population Hoechst High Intensity Objects (%) [4]: 3%
Population Membrane Permeable-Phenotype (%) [4]: 10%
Population Mitochondria Different-Phenotype (%) [4]: 3%
Population Mitotic Cells (%) [4]: 20%
Population Normal (%) [4]: 96%
Population Pyknosed Nuclei (%) [4]: 4%
Population Tubulin-Different-Phenotype (%) [4]: 5%
Total Cell Count [4]: 122
Population Apoptotic (%) [5]: 91%
Population Fragmented Nuclei (%) [5]: 25%
Population Healthy Nuclei (%) [5]: 66%
Population Hoechst High Intensity Objects (%) [5]: 2%
Population Membrane Permeable-Phenotype (%) [5]: 5%
Population Mitochondria Different-Phenotype (%) [5]: 1%
Population Mitotic Cells (%) [5]: 8%
Population Normal (%) [5]: 97%
Population Pyknosed Nuclei (%) [5]: 8%
Population Tubulin-Different-Phenotype (%) [5]: 3%
Total Cell Count [5]: 289
Population Apoptotic (%) [6]: 50%
Population Fragmented Nuclei (%) [6]: 16%
Population Healthy Nuclei (%) [6]: 82%
Population Hoechst High Intensity Objects (%) [6]: 0%
Population Membrane Permeable-Phenotype (%) [6]: 4%
Population Mitochondria Different-Phenotype (%) [6]: 3%
Population Mitotic Cells (%) [6]: 50%
Population Normal (%) [6]: 100%
Population Pyknosed Nuclei (%) [6]: 1%
Population Tubulin-Different-Phenotype (%) [6]: 0%
Total Cell Count [6]: 106
Population Apoptotic (%) [7]: 88%
Population Fragmented Nuclei (%) [7]: 23%
Population Healthy Nuclei (%) [7]: 66%
Population Hoechst High Intensity Objects (%) [7]: 0%
Population Membrane Permeable-Phenotype (%) [7]: 6%
Population Mitochondria Different-Phenotype (%) [7]: 2%
Population Mitotic Cells (%) [7]: 11%
Population Normal (%) [7]: 99%
Population Pyknosed Nuclei (%) [7]: 9%
Population Tubulin-Different-Phenotype (%) [7]: 2%
Total Cell Count [7]: 266
Population Apoptotic (%) [8]: 100%
Population Fragmented Nuclei (%) [8]: 14%
Population Healthy Nuclei (%) [8]: 77%
Population Membrane Permeable-Phenotype (%) [8]: 3%
Population Mitochondria Different-Phenotype (%) [8]: 4%
Population Mitotic Cells (%) [8]: 0%
Population Pyknosed Nuclei (%) [8]: 8%
Population Tubulin-Different-Phenotype (%) [8]: 0%
Total Cell Count [8]: 125
Population Apoptotic (%) [9]: 91%
Population Fragmented Nuclei (%) [9]: 16%
Population Healthy Nuclei (%) [9]: 74%
Population Hoechst High Intensity Objects (%) [9]: 1%
Population Membrane Permeable-Phenotype (%) [9]: 6%
Population Mitochondria Different-Phenotype (%) [9]: 2%
Population Mitotic Cells (%) [9]: 8%
Population Normal (%) [9]: 98%
Population Pyknosed Nuclei (%) [9]: 9%
Population Tubulin-Different-Phenotype (%) [9]: 4%
Total Cell Count [9]: 375
Population Apoptotic (%) [10]: 81%
Population Fragmented Nuclei (%) [10]: 9%
Population Healthy Nuclei (%) [10]: 82%
Population Hoechst High Intensity Objects (%) [10]: 3%
Population Mitochondria Different-Phenotype (%) [10]: 0%
Population Mitotic Cells (%) [10]: 18%
Population Normal (%) [10]: 96%
Population Pyknosed Nuclei (%) [10]: 7%
Population Tubulin-Different-Phenotype (%) [10]: 1%
Total Cell Count [10]: 144
Population Apoptotic (%) [11]: 100%
Population Fragmented Nuclei (%) [11]: 18%
Population Healthy Nuclei (%) [11]: 75%
Population Hoechst High Intensity Objects (%) [11]: 2%
Population Membrane Permeable-Phenotype (%) [11]: 7%
Population Mitochondria Different-Phenotype (%) [11]: 2%
Population Mitotic Cells (%) [11]: 0%
Population Normal (%) [11]: 97%
Population Pyknosed Nuclei (%) [11]: 5%
Population Tubulin-Different-Phenotype (%) [11]: 4%
Total Cell Count [11]: 366
Population Apoptotic (%) [12]: 85%
Population Fragmented Nuclei (%) [12]: 14%
Population Healthy Nuclei (%) [12]: 73%
Population Hoechst High Intensity Objects (%) [12]: 1%
Population Mitochondria Different-Phenotype (%) [12]: 4%
Population Mitotic Cells (%) [12]: 15%
Population Normal (%) [12]: 98%
Population Pyknosed Nuclei (%) [12]: 11%
Total Cell Count [12]: 171
